Calls of active or inactive are those of the source. The rule behind the calls is not given here.
Experiments:
[1] = Half life in mouse liver microsomes by LC-MS/MS analysis; format: ADME
[2] = biological target: Mitogen-activated protein kinase 1 (Homo sapiens, UniProt P28482); assay: Inhibition of full length recombinant human GST-tagged ERK2 expressed in Escherichia coli using Ser/Thr 03 as substrate after 1 hr by Z'-Lyte assay
Method in brief: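 Z'-Lyte FRET activity assay run per the supplier's protocol, with ATP near the kinase's Km.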

[3] = biological target: Dual specificity mitogen-activated protein kinase kinase 1 (Homo sapiens, UniProt Q02750); assay: Inhibition of full length recombinant human His-tagged MEK1 expressed in baculovirus expression system after 1 hr by TR-FRET based LanthaScreen assay
[4] = biological target: T1, Mitogen-activated protein kinase kinase kinase 7 (Homo sapiens, UniProt O43318); assay: Inhibition of full length recombinant human GST-tagged TAK1 expressed in baculovirus expression system after 1 hr by TR-FRET based LanthaScreen assay
T1 sequence (O43318 whole entry): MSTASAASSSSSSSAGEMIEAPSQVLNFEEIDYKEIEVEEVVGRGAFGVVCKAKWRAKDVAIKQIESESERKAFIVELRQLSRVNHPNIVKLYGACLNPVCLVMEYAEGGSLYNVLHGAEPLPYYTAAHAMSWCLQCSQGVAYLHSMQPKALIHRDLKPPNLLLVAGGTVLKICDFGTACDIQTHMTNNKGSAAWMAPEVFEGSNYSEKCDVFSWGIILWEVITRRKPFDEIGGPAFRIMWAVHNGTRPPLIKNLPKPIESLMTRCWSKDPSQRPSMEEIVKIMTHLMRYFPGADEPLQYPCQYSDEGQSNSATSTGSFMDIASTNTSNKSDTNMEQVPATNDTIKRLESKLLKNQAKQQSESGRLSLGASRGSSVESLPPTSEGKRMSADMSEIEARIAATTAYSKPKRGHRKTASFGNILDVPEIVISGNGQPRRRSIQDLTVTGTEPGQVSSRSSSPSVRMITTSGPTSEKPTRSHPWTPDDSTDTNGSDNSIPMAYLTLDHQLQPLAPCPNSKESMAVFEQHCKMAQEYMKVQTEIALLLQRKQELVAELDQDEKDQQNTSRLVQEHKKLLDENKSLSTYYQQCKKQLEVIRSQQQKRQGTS

[5] = biological target: T2, Mitogen-activated protein kinase kinase kinase 7 (Homo sapiens) (UniProt O43318)
T2 sequence (whole entry): T1 sequence (O43318 whole entry)

[6] = biological target: T1, Mitogen-activated protein kinase kinase kinase 7; assay: Time-dependent inhibition of TAB1 fused TAK1 (unknown origin) using FAM-LRRKtide as substrate by mobility shift assay
[7] = biological target: T2, Mitogen-activated protein kinase kinase kinase 7 (Homo sapiens); details: 10 uM
[8] = biological target: T3, Mitogen-activated protein kinase kinase kinase 3 (Homo sapiens) (UniProt Q99759); assay: Inhibition of human MAP3K3 (E320 to Y626 residues) expressed in mammalian expression system at 1 uM by KINOMEScan assay
T3 sequence (whole entry): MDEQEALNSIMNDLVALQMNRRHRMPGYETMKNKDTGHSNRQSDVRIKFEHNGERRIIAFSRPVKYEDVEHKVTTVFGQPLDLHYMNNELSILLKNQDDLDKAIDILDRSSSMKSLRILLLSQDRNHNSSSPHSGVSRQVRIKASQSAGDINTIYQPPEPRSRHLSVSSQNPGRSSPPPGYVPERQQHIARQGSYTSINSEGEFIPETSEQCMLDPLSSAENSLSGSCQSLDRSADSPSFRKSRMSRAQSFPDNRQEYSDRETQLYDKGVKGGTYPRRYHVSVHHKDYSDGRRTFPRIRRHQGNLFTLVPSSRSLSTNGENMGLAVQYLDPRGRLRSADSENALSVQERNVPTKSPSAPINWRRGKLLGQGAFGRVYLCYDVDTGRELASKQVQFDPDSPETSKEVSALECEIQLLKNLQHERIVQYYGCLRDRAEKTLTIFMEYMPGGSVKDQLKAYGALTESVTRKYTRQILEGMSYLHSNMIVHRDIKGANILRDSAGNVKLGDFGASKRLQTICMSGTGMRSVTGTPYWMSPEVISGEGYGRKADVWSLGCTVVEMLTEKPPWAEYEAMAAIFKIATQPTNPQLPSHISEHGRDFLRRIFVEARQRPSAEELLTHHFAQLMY
Method in brief: (§1)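 KINOMEscan in vitro ATP-site competition binding, screened across a 468-kinase and mutant panel at a single concentration of 1 μM. Read-out is a binding or inhibition score […].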

[9] = biological target: Protein-tyrosine kinase 2-beta (Homo sapiens) (UniProt Q14289); assay: Inhibition of full length human PYK2 (M1 to E967 residues) expressed in bacterial expression system at 1 uM by KINOMEScan assay; method in brief: as §1
[10] = biological target: Wee1-like protein kinase (Homo sapiens) (UniProt P30291); assay: Inhibition of human WEE1 (M291 to K575 residues) expressed in bacterial expression system at 1 uM by KINOMEScan assay; method in brief: as §1
[11] = biological target: T4, Mitogen-activated protein kinase kinase kinase 2 (Homo sapiens) (UniProt Q9Y2U5); assay: Inhibition of human MAP3K2 (S315 to H619 residues) expressed in mammalian expression system at 1 uM by KINOMEScan assay; method in brief: as §1
T4 sequence (whole entry): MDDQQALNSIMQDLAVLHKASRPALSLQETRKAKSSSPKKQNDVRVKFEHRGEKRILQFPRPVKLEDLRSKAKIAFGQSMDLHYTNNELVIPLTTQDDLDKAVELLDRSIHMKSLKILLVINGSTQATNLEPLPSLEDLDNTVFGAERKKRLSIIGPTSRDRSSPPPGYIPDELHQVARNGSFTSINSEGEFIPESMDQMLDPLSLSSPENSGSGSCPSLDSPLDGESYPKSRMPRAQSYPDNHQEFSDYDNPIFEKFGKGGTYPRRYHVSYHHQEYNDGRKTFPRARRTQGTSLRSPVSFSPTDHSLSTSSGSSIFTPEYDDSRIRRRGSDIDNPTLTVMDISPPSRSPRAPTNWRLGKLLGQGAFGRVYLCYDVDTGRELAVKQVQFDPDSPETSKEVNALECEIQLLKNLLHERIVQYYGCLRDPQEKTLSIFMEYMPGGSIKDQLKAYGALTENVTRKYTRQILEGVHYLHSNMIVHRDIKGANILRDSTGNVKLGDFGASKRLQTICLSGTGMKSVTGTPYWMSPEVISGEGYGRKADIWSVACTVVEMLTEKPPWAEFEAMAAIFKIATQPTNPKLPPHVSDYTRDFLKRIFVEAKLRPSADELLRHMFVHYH

[12] = biological target: Wee1-like protein kinase 2 (Homo sapiens) (UniProt P0C1S8); assay: Inhibition of human WEE2 (M204 to K492 residues) expressed in bacterial expression system at 1 uM by KINOMEScan assay; method in brief: as §1
[13] = biological target: T2, Mitogen-activated protein kinase kinase kinase 7 (Homo sapiens); assay: Binding affinity to full length recombinant human GST-tagged TAK1 expressed in baculovirus expression system assessed as labeling of Cys-174 residue after 1 hr by mass spectrometric analysis

Chain of Mitogen-activated protein kinase 1 (P28482 whole entry): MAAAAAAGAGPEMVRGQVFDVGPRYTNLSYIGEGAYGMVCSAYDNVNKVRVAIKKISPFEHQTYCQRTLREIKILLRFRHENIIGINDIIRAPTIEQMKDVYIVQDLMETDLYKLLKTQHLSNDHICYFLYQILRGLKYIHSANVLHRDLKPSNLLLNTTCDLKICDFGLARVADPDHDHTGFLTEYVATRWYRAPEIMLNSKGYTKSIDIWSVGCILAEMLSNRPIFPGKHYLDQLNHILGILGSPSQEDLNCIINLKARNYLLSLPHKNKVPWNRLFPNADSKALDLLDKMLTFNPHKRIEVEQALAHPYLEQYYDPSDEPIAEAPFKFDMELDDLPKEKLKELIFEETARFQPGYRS
Chain of Dual specificity mitogen-activated protein kinase kinase 1 (Q02750 whole entry): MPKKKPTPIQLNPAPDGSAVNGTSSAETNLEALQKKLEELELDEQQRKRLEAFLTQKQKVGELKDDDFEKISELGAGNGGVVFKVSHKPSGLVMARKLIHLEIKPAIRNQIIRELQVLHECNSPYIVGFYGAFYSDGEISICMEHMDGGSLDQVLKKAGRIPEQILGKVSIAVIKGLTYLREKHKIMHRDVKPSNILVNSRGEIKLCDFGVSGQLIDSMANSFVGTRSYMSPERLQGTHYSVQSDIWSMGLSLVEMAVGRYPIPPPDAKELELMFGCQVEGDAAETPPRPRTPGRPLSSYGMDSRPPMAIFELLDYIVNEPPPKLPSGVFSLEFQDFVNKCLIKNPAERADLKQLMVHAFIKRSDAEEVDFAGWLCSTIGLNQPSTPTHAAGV
Chain of Wee1-like protein kinase (Homo sapiens) (P30291 whole entry, looked up, the tested form may be a part): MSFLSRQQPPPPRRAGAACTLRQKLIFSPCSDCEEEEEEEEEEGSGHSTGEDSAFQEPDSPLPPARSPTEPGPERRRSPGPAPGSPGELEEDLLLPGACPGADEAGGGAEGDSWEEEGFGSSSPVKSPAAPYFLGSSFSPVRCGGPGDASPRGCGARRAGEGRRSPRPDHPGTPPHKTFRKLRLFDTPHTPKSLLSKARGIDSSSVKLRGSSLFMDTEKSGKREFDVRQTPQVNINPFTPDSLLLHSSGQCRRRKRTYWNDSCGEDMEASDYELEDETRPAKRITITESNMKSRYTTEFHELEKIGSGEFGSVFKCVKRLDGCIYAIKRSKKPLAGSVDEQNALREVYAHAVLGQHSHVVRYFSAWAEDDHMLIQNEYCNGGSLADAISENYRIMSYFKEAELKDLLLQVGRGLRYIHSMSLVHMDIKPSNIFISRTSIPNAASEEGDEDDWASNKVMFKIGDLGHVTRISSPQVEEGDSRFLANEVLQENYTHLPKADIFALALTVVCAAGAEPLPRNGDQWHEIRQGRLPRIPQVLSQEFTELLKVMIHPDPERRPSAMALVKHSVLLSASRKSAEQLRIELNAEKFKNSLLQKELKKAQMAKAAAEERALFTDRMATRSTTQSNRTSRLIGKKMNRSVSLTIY
Chain of Protein-tyrosine kinase 2-beta (Homo sapiens) (Q14289 whole entry, looked up, the tested form may be a part): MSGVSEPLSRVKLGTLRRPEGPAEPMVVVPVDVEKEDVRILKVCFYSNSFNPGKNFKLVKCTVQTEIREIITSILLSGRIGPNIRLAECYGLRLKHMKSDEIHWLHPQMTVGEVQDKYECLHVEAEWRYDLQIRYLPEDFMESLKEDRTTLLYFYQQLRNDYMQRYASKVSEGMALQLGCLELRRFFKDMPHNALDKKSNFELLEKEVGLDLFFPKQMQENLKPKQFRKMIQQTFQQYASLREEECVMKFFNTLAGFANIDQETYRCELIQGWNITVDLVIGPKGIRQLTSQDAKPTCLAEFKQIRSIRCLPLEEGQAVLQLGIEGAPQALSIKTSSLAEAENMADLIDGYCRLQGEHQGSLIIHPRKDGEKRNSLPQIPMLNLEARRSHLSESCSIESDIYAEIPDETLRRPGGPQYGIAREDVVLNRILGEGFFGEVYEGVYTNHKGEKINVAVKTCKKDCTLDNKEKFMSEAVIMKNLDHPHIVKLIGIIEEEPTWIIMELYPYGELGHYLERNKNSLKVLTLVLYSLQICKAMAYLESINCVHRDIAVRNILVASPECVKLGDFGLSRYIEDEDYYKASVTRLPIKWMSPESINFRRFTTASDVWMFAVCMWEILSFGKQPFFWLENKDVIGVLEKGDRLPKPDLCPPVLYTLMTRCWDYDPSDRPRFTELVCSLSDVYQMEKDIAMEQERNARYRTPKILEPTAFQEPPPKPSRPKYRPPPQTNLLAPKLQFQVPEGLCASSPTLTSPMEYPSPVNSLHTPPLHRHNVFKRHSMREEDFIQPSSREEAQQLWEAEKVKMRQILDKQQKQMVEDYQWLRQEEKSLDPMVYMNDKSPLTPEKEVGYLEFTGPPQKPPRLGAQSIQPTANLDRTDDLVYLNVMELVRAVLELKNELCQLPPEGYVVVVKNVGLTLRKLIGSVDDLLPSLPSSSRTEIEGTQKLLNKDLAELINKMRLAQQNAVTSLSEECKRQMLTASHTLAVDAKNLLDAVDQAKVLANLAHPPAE
Chain of Wee1-like protein kinase 2 (Homo sapiens) (P0C1S8 whole entry, looked up, the tested form may be a part): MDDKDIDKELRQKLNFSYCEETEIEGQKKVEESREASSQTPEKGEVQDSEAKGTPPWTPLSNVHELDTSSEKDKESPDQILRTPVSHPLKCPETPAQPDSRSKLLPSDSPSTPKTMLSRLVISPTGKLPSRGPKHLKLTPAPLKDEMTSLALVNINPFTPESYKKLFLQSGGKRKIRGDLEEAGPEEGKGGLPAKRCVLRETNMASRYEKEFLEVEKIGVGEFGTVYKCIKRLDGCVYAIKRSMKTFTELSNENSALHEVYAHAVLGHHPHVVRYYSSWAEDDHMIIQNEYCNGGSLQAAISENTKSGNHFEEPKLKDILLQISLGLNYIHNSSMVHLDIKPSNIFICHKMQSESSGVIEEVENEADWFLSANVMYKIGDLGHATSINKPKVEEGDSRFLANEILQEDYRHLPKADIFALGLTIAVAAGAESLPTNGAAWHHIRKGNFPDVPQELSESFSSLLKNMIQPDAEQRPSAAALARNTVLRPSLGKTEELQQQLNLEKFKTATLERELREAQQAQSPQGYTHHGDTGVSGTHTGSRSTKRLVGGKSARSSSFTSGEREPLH

Structure (SMILES) | t1/2 [1] | IC50 [2] | IC50 [3] | further results
C=CC(=O)Nc1ccc(Oc2nc(Nc3ccc(N4CCN(C)CC4)cc3)nc3[nH]ccc23)cc1 |  |  |  | IC50 [4]: 34 nM
C=CC(=O)Oc1ccccc1Nc1nc(Nc2cccc(N3CCOCC3)c2)ncc1Cl | 23 min | 736 nM | 11 nM | 
C=CC(=O)Oc1ccccc1Nc1nc(Nc2ccc(N3CCN(C)CC3)cc2)ncc1Cl | 5.7 min | 277 nM | 16 nM | 
C=CC(=O)Nc1ccccc1-n1ccc2cnc(Nc3ccc(N4CCN(C)CC4)cc3)nc21 | 10.5 min | > 10000 nM | 6810 nM | 
C=CC(=O)Oc1ccccc1Nc1nc(Nc2ccc(N3CCN(C)CC3)cc2OC)ncc1Cl |  |  |  | IC50 [4]: 342 nM
C=CC(=O)Nc1ccccc1Oc1nc(Nc2ccc(N3CCN(C)CC3)cc2)ncc1OC | 15.3 min | 1670 nM | 1300 nM | 
C=CC(=O)Nc1ccccc1Oc1nc(Nc2cnn(C(F)F)c2)ncc1Cl | 4.2 min | 242 nM | 26 nM | 
C=CC(=O)Nc1ccccc1Nc1nc(Nc2ccc(N3CCN(C)CC3)cc2)ncc1Cl | 10.8 min | 1090 nM | 142 nM | Kinact [5]: 1.1 ×10⁻³ /s; IC50 [6]: 125 nM; Ki [6]: 160 nM
C=CC(=O)Oc1ccccc1Nc1nc(Nc2cccc(N3CCN(C(C)=O)CC3)c2)ncc1Cl | < 1 min | 225 nM | 9.5 nM | 
C=CC(=O)Nc1cc(NC(C)=O)ccc1Oc1nc(Nc2ccc(N3CCN(C)CC3)cc2)ncc1Cl |  |  | 4810 nM | IC50 [4]: 1640 nM
COc1cc(O)c2c(c1)/C=C/C[C@H](O)[C@H](O)C(=O)/C=C\C[C@H](C)OC2=O |  | 738 nM | 2.9 nM | inhibition [7]: Active
C=CC(=O)Nc1ccccc1Oc1nc(Nc2ccc(N3CCN(C)CC3)cc2)ncc1C1CC1 | 12.8 min | 5600 nM | 763 nM | 
C=CC(=O)Nc1ccccc1Oc1nc(Nc2cnn(C)c2)ncc1Cl | 8.1 min | 3140 nM | 9.8 nM | 
CCC(=O)Nc1ccccc1Nc1nc(Nc2ccc(N3CCN(C)CC3)cc2)ncc1Cl |  |  |  | inhibition [8]: Active; inhibition [9]: Active; inhibition [10]: Active; inhibition [11]: Active; inhibition [12]: Active
C=CC(=O)Nc1ccccc1Sc1nc(Nc2ccc(N3CCN(C)CC3)cc2)ncc1Cl |  |  | 2480 nM | 

Now from value to compound, other results behind:

t1/2 [1] | IC50 [2] | IC50 [3] | Structure (SMILES) | further results
8.8 min | 9230 nM | 1630 nM | C=CC(=O)Nc1ccccc1Oc1nc(Nc2ccc(N3CCN(C)CC3)cc2)ncc1C | 
3.8 min | 361 nM | 8.9 nM | C=CC(=O)Oc1ccccc1Nc1nc(Nc2ccc(N3CCOCC3)cc2)ncc1Cl | 
3 min | > 10000 nM | 2500 nM | CN1CCN(c2ccc(Nc3ncc(Cl)c(Oc4ccccc4NC(=O)CCl)n3)cc2)CC1 | IC50 [4]: 25 nM
 |  | > 10000 nM | C=CC(=O)Nc1ccccc1Oc1nc(Nc2ccc(N3CCN(C)CC3)cc2)nc(N)c1Cl | 
6.1 min | 7000 nM | 78 nM | C=CC(=O)Nc1ccccc1Oc1nc(Nc2ccc(N3CCN(C)CC3)cc2)ncc1Cl | Activity [13]: Active; IC50 [6]: 360 nM
6.9 min | 90.3 nM | 8.5 nM | C=CC(=O)Nc1ccccc1Oc1nc(Nc2cnn(CCOC)c2)ncc1Cl | IC50 [6]: 7.6 nM
 |  | 4470 nM | C=CC(=O)Nc1ccccc1Oc1ccnc(Nc2ccc(N3CCN(C)CC3)cc2)n1 | 
4 min | 4620 nM | 8.2 nM | C=CC(=O)Nc1ccccc1Oc1nc(Nc2cnn(C3CCOCC3)c2)ncc1Cl | 
 |  | > 10000 nM | CCC(=O)Nc1ccccc1Oc1nc(Nc2ccc(N3CCN(C)CC3)cc2)ncc1Cl | IC50 [4]: > 10000 nM

From ChEMBL document CHEMBL3875204, “Structure-guided development of covalent TAK1 inhibitors” (Bioorg Med Chem, 2017)
